Data as given in PMC5469413 (Journal of immunology (Baltimore, Md. : 1950), 2017).

Tests used:
Staphylococcus aureus = test: Bacterial killing assay with recombinant whole IFN-β; type: cell-based; conditions: 5×10^2 units/ml mIFN-β incubated at 37°C for 60 min, then bacteria 3 hours, CFU
Staphylococcus epidermis = test: Bacterial killing assay with recombinant whole IFN-β; type: cell-based; conditions: incubated with IFN-β (Fig. S1)
Procedure, shortened: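 Overnight cultures subcultured to mid-log (OD₆₀₀=0.4), washed in sterile PBS and renormalised to OD₆₀₀=0.4. Bacteria resuspended in assay medium and incubated with recombinant whole IFN-β or vehicle in 100 μl reactions at 37°C with shaking. Ten-fold serial dilutions plated on LB to count surviving CFU.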

Escherichia coli = test: Bacterial killing assay with recombinant whole IFN-β; type: cell-based; conditions: increasing doses of IFN-β, 3 hours, CFU
[1] = test system: S. aureus isogenic mutant lacking the dlt gene (Δdlt); test: Bacterial killing assay with recombinant whole IFN-β, dlt-deficient strain; type: cell-based, Staphylococcus aureus; conditions: increasing concentrations of IFN-β, 3 hours, CFU
[2] = test system: gram-negative strains of bacteria; test: Killing assay with IFN-β helix 4 peptide, gram-negative bacteria; type: cell-based; conditions: bacteria 1×10^5/ml, 6 μM mouse helix 4 peptide, 3 hours, 37°C, CFU (Fig. 6I)

With “mIFN-β: recombinant whole mouse IFN-β (PBL Interferon)” the “killing of S. aureus after pre-incubation at 37°C” value (Staphylococcus aureus) was “killing was not lost”, the “killing of Staphylococcus epidermis” value (Staphylococcus epidermis) was “observed killing” and the “inhibitory or killing effect on Escherichia coli” value (Escherichia coli) was “did not observe any inhibitory or killing effect”. For the same substance, the “killing of Δdlt S. aureus compared to WT” value [1] was “increased killing of Δdlt bacteria compared to WT” and the “antimicrobial activity against gram-negative bacteria” value [2] was “significantly less effective”.
